In ChEMBL document CHEMBL4043093, “2-Oxo-3, 4-dihydropyrimido[4, 5-d]pyrimidinyl derivatives as new irreversible pan fibroblast growth factor receptor (FGFR) inhibitors” (Eur J Med Chem, 2017) one finds Activity and IC50 data, which are given here for 1 molecule.

The target of test [1] is Receptor tyrosine-protein kinase erbB-4 (Homo sapiens) (UniProt Q15303). In words: Inhibition of wild-type human partial length ERBB4 (L690 to K994 residues) expressed in Escherichia coli BL21 assessed as residual activity at 1000 nM after 30 mins by Kinomescan method relative to control.
Test [2] has as its target Mitogen-activated protein kinase 10 (Homo sapiens) (UniProt P53779). In words: Inhibition of wild-type human partial length JNK3 (V28 to Q422 residues) expressed in HEK293 cells assessed as residual activity at 1000 nM after 30 mins by Kinomescan method relative to control. The class given is cell-based.
Test [3] concerns the target Serine/threonine-protein kinase DCLK3 (Homo sapiens) (UniProt Q9C098). In words: Inhibition of wild-type human partial length DCAMKL3 (E140 to V628 residues) expressed in Escherichia coli BL21 assessed as residual activity at 1000 nM after 30 mins by Kinomescan method relative to control.
Test [4] addresses Casein kinase I isoform delta (Homo sapiens) (UniProt P48730). As to the kind of experiment: Inhibition of wild-type human full length CSNK1D (M1 to K409 residues) expressed in Escherichia coli BL21 assessed as residual activity at 1000 nM after 30 mins by Kinomescan method relative to control. In short, it runs like this:
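Single-point screen at a fixed 1 µM, run within a 456-kinase DiscoveRx KINOMEscan panel. Each kinase's read-out is Percent Control, i.e. signal relative to a control without compound. Hits were scored by a Percent Control < 35 cut-off, and an S(35) selectivity score was calculated across the non-mutant kinases.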

Test [5] deals with cAMP-dependent protein kinase catalytic subunit alpha (Homo sapiens) (UniProt P17612). As to the kind of experiment: Inhibition of wild-type human partial length PKAC-alpha (G10 to F351 residues) expressed in Escherichia coli BL21 assessed as residual activity at 1000 nM after 30 mins by Kinomescan method relative to control.
In test [6] the target is Ribosomal protein S6 kinase alpha-1 (Homo sapiens) (UniProt Q15418). As to the kind of experiment: Inhibition of wild-type human partial length C-terminal RSK1 kinase domain 2 (P360 to L681 residues) expressed in Escherichia coli BL21 assessed as residual activity at 1000 nM after 30 mins by Kinomescan method relative to control.
Test [7] addresses Ribosomal protein S6 kinase alpha-2 (Homo sapiens) (UniProt Q15349). In words: Inhibition of wild-type human partial length C-terminal RSK2 kinase domain 2 (V402 to S715 residues) expressed in HEK293 cells assessed as residual activity at 1000 nM after 30 mins by Kinomescan method relative to control. The class given is cell-based.
Test [8] addresses Serine/threonine-protein kinase 33 (Homo sapiens) (UniProt Q9BYT3). In words: Inhibition of wild-type human full length STK33 (M1 to L514 residues) expressed in Escherichia coli BL21 assessed as residual activity at 1000 nM after 30 mins by Kinomescan method relative to control.
Test [9] addresses Serine/threonine-protein kinase RIO3 (Homo sapiens) (UniProt O14730). In words: Inhibition of wild-type human full length RIOK3 (M1 to E519 residues) expressed in Escherichia coli BL21 assessed as residual activity at 1000 nM after 30 mins by Kinomescan method relative to control.
In test [10] the target is Serine/threonine-protein kinase LATS2 (Homo sapiens) (UniProt Q9NRM7). As to the kind of experiment: Inhibition of wild-type human partial length LATS2 (Q641 to V1088 residues) expressed in HEK293 cells assessed as residual activity at 1000 nM after 30 mins by Kinomescan method relative to control. The class given is cell-based.
Test [11] addresses Mitogen-activated protein kinase 6 (Homo sapiens) (UniProt Q16659). As to the kind of experiment: Inhibition of wild-type human partial length ERK3 (M1 to P413 residues) expressed in Escherichia coli BL21 assessed as residual activity at 1000 nM after 30 mins by Kinomescan method relative to control.
Test [12] has as its target Inhibitor of nuclear factor kappa-B kinase subunit beta (Homo sapiens) (UniProt O14920). As to the kind of experiment: Inhibition of wild-type human full length IKK-beta (M1 to S756 residues) expressed in HEK293 cells assessed as residual activity at 1000 nM after 30 mins by Kinomescan method relative to control. The class given is cell-based. The method in brief: (§1)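 Single-concentration screen at 1 µM across a 456-kinase KINOMEscan panel. The read-out is Percent Control for each kinase.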

For test [13], the system named is Epidermal growth factor receptor (Homo sapiens), P00533 [UNDEFINED MUTATION]. As to the kind of experiment: Inhibition of human partial length EGFR L747-E749del/A750P mutant expressed in Escherichia coli BL21 assessed as residual activity at 1000 nM after 30 mins by Kinomescan method relative to control. In short, it runs like this: (§2)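 KINOMEscan binding panel of 456 kinases, with the test compound at a single concentration of 1 µM. Read-out is Percent Control.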

For test [14], the system named is SW780. As to the kind of experiment: Antiproliferative activity against human FGFR3-amplified SW780 cells after 5 days by SRB assay. Conditions: SW780, 120 h. A general note: The SRB assay estimates cell density from bound dye.
In test [15] the target is Tyrosine-protein kinase ABL1 (Homo sapiens) (UniProt P00519). In words: Inhibition of wild-type human non-phosphorylated ABL1 (S229 to K512 residues) expressed in HEK293 cells assessed as residual activity at 1000 nM after 30 mins by Kinomescan method relative to control. The class given is cell-based.
For test [16], the target named is Serine/threonine-protein kinase 26 (Homo sapiens) (UniProt Q9P289). In words: Inhibition of wild-type human full length MST4 (M1 to P416 residues) expressed in HEK293 cells assessed as residual activity at 1000 nM after 30 mins by Kinomescan method relative to control. The class given is cell-based. The method in brief: as §1
For test [17], the target named is Phosphatidylinositol 3-kinase catalytic subunit type 3 (Homo sapiens) (UniProt Q8NEB9). In words: Inhibition of wild-type human partial length VPS34 (S282 to H879 residues) expressed in HEK293 cells assessed as residual activity at 1000 nM after 30 mins by Kinomescan method relative to control. The class given is cell-based.
For test [18], the target named is MAP kinase-interacting serine/threonine-protein kinase 2 (Homo sapiens) (UniProt Q9HBH9). In words: Inhibition of wild-type human partial length MKNK2 (G63 to S388 residues) expressed in HEK293 cells assessed as residual activity at 1000 nM after 30 mins by Kinomescan method relative to control. It is filed as cell-based.
Test [19] has as its target Proto-oncogene tyrosine-protein kinase Src (Homo sapiens) (UniProt P12931). As to the kind of experiment: Inhibition of wild-type human partial length SRC (L240 to L536 residues) expressed in Escherichia coli BL21 assessed as residual activity at 1000 nM after 30 mins by Kinomescan method relative to control.
Test [20] addresses Protein kinase C epsilon type (Homo sapiens) (UniProt Q02156). As to the kind of experiment: Inhibition of wild-type human partial length PRKCE (A378 to P737 residues) expressed in HEK293 cells assessed as residual activity at 1000 nM after 30 mins by Kinomescan method relative to control. It is filed as cell-based.
In test [21] the test system is Receptor-type tyrosine-protein kinase FLT3 (Homo sapiens), P36888 [K663Q]. In words: Inhibition of human partial length FLT3 K663Q mutant (V592 to Y969 residues) expressed in Escherichia coli BL21 assessed as residual activity at 1000 nM after 30 mins by Kinomescan method relative to control. In short, it runs like this:
as §2

pIC50: −log10 of the molar value.

Serine/threonine-protein kinase 26 (Homo sapiens), sequence (Q9P289 2-416 limits assumed): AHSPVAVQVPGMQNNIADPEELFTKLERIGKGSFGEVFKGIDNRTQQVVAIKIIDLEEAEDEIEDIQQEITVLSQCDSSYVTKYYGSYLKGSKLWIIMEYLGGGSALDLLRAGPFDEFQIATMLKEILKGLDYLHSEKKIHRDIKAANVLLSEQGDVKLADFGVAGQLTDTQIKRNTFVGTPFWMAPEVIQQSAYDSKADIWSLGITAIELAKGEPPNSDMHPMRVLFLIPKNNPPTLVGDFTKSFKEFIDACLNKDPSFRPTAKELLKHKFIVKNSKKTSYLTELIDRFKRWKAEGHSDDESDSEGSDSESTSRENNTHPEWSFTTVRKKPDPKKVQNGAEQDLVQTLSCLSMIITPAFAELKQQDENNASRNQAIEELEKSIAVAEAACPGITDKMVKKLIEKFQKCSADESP
Epidermal growth factor receptor (Homo sapiens), P00533 [UNDEFINED MUTATION], sequence (P00533 whole entry, looked up, stated change not applied): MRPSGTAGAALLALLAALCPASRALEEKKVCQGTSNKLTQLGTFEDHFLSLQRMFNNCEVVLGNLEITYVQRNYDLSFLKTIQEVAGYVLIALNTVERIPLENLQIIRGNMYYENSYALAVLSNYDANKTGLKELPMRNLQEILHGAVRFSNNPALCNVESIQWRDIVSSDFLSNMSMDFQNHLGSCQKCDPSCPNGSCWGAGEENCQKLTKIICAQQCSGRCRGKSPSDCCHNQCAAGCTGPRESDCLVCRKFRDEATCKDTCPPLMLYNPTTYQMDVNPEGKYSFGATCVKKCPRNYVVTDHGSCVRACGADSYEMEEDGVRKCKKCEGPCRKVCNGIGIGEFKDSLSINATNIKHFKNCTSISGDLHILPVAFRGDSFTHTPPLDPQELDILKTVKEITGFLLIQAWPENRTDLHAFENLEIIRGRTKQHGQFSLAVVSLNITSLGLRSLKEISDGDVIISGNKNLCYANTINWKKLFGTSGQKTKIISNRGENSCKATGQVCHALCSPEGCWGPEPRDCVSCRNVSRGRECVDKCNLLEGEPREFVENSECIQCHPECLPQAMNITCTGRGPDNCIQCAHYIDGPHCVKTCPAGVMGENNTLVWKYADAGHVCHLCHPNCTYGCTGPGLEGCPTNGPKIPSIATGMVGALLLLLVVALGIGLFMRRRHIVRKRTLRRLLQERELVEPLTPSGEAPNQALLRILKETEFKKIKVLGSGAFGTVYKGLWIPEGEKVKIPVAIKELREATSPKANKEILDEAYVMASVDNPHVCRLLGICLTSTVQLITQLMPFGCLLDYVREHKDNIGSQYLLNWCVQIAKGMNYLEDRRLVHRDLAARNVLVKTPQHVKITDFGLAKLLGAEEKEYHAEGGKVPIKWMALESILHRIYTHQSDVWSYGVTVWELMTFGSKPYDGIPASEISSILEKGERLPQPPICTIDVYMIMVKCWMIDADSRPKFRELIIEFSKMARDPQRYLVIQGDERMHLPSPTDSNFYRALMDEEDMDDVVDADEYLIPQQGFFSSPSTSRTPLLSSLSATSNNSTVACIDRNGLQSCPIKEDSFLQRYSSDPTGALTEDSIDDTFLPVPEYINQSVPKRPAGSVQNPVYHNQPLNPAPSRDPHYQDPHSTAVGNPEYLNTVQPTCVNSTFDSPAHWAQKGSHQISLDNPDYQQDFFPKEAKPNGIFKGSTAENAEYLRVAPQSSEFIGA
Mitogen-activated protein kinase 10 (Homo sapiens), sequence (P53779 whole entry, the tested form may be a part): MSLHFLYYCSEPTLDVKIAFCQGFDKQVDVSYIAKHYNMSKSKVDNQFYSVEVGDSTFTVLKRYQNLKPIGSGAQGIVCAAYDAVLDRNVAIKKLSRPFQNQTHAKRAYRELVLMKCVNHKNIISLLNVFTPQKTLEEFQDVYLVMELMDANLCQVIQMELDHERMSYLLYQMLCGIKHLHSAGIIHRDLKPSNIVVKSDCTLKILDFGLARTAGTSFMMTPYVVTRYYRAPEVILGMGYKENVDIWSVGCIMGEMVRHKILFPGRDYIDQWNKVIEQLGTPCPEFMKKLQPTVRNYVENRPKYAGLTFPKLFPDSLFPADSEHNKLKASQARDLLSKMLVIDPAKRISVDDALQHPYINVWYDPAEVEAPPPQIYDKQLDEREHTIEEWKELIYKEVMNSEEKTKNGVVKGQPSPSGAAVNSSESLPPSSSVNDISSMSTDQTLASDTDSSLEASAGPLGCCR
Receptor tyrosine-protein kinase erbB-4 (Homo sapiens), sequence (Q15303 whole entry, the tested form may be a part): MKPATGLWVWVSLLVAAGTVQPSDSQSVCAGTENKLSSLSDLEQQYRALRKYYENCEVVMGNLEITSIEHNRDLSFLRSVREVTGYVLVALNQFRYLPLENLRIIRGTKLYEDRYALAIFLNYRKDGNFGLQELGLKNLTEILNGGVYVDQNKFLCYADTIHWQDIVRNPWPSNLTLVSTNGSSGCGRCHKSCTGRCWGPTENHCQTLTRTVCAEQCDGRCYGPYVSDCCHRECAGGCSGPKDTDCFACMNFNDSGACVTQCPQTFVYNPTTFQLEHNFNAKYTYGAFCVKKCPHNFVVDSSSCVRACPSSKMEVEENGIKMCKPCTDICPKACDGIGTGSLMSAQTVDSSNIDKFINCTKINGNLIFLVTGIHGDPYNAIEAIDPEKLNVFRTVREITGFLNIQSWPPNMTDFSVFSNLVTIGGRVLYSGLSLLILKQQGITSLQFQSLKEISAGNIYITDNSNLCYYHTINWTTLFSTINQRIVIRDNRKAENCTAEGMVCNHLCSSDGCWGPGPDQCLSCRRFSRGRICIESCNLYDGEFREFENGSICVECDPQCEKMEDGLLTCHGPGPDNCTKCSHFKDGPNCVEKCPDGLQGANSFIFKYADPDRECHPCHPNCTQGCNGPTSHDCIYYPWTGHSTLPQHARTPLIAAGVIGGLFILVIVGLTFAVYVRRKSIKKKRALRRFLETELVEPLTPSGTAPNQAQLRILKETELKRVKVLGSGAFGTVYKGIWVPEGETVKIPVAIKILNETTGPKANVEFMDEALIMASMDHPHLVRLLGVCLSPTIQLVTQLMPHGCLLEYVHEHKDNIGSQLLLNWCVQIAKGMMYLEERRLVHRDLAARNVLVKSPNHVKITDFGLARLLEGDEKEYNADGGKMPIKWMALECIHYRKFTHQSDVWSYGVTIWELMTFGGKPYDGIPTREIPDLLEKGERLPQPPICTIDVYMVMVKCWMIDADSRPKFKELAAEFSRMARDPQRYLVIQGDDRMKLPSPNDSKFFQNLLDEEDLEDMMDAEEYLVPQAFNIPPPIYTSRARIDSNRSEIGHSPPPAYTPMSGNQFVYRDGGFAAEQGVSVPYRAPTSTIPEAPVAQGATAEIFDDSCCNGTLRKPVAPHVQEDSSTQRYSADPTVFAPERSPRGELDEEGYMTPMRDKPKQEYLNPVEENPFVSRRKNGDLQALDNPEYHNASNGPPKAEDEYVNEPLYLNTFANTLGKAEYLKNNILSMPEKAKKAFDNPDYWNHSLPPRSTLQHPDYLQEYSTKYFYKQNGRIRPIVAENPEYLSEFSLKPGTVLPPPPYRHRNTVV
Ribosomal protein S6 kinase alpha-2 (Homo sapiens), sequence (Q15349 whole entry, the tested form may be a part): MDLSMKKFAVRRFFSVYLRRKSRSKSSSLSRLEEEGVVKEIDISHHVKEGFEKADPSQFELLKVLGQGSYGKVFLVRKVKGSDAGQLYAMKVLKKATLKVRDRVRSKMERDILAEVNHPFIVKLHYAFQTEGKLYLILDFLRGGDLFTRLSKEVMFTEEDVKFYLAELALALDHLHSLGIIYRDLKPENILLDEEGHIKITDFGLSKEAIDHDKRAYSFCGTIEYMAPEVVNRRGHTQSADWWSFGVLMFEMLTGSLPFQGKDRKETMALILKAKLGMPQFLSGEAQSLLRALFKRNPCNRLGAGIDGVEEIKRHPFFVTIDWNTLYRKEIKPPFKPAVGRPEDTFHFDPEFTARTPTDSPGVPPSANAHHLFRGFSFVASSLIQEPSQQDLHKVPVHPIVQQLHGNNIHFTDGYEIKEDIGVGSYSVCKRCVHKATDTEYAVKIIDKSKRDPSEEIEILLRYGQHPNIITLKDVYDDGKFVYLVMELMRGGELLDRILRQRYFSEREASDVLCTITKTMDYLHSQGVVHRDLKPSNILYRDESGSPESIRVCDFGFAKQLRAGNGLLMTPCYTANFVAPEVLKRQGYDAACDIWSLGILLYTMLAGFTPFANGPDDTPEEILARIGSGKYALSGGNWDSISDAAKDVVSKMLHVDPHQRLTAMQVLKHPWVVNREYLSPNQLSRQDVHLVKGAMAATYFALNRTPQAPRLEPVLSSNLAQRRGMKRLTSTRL
Casein kinase I isoform delta (Homo sapiens), sequence (P48730 whole entry, looked up, the tested form may be a part, canonical isoform): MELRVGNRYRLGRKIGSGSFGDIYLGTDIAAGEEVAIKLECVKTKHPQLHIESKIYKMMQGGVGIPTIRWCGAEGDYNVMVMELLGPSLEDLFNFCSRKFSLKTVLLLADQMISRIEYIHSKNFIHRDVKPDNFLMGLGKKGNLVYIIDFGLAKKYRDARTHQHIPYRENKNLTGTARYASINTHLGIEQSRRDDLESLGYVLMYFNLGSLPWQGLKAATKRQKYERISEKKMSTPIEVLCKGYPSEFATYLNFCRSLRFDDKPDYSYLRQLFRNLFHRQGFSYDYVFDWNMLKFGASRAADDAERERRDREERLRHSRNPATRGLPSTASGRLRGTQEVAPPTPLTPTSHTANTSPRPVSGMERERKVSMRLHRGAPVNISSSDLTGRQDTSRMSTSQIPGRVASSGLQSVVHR
MAP kinase-interacting serine/threonine-protein kinase 2 (Homo sapiens), sequence (Q9HBH9 whole entry, looked up, the tested form may be a part): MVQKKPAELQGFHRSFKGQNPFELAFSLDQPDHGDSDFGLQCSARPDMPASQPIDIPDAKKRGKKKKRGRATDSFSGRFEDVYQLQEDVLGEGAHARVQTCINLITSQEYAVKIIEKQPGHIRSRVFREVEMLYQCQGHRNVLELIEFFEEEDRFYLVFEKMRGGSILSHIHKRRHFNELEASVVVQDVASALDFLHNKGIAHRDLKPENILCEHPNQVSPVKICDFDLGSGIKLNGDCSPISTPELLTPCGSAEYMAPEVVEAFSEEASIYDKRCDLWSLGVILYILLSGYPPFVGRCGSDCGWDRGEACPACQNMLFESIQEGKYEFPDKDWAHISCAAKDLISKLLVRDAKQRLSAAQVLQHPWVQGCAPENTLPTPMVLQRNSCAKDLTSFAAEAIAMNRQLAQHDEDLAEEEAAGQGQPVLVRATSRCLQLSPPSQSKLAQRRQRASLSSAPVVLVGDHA

By pIC50 is commonly meant −log10 of the IC50, conventionally taken in molar units. High values mean a small IC50, low ones a large IC50. For the molecule `COc1cc(OC)c(Cl)c(N2Cc3cnc(Nc4ccc(F)cc4)nc3N(C3CCN(C(=O)/C=C/CN(C)C)CC3)C2=O)c1Cl`, the Activity in test [1] turned out to be 98%; in test [2], 100%; in test [3] it was 81%; in test [4] it was 96%; in test [5], 100%; in test [6], 94%. The Activity in [7] was determined as 96%; in test [8] it was 100%; in [9], 97%; in [10], 100%; in [11], 100%; in test [12], 100%. For the same molecule, the Activity stood at 96% in [13]; 32% in test [15]; 69% in test [16]; 100% in test [17]; 86% in [18]; 11% in [19]. The values for the Activity in [20] and in [21] were 89% and 100%, respectively. The molecule further had a pIC50 in [14] of 7.79.
